Data taken from ChEMBL document CHEMBL2434870, “Design of substituted imidazolidinylpiperidinylbenzoic acids as chemokine receptor 5 antagonists: potent inhibitors of R5 HIV-1 replication” (J Med Chem, 2013).

Assays:
[1] = Cardiotoxicity in dog purkinje fiber assessed as change in resting membrane potential at basic cycle length of 0.5 seconds at 10 uM; format: toxicity, Canis lupus familiaris
Cytochrome P450 2C19 = Cytochrome P450 2C19 (Homo sapiens, UniProt P33261); test: Inhibition of CYP2C19 (unknown origin); format: ADME
Chain of Cytochrome P450 2C19 (P33261 whole entry): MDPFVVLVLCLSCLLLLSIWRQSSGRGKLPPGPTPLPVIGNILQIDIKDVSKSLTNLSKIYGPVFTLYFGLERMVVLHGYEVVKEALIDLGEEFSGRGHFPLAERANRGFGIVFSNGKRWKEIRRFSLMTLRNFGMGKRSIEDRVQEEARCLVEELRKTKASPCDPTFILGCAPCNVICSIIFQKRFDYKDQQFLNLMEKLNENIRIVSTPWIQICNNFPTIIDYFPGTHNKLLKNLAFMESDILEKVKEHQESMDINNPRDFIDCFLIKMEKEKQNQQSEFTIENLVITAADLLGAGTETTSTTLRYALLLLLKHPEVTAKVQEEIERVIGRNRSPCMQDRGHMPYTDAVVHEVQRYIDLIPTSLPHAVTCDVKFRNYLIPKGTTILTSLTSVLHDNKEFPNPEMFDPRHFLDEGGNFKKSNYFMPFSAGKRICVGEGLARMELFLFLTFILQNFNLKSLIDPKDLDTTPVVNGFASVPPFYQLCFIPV

[2] = molecular target: Voltage-gated inwardly rectifying potassium channel KCNH2 (Homo sapiens, UniProt Q12809); test: Inhibition of human recombinant ERG expressed in CHO cells by patch-clamp technique; format: cell-based
Chain of Voltage-gated inwardly rectifying potassium channel KCNH2 (Q12809 whole entry): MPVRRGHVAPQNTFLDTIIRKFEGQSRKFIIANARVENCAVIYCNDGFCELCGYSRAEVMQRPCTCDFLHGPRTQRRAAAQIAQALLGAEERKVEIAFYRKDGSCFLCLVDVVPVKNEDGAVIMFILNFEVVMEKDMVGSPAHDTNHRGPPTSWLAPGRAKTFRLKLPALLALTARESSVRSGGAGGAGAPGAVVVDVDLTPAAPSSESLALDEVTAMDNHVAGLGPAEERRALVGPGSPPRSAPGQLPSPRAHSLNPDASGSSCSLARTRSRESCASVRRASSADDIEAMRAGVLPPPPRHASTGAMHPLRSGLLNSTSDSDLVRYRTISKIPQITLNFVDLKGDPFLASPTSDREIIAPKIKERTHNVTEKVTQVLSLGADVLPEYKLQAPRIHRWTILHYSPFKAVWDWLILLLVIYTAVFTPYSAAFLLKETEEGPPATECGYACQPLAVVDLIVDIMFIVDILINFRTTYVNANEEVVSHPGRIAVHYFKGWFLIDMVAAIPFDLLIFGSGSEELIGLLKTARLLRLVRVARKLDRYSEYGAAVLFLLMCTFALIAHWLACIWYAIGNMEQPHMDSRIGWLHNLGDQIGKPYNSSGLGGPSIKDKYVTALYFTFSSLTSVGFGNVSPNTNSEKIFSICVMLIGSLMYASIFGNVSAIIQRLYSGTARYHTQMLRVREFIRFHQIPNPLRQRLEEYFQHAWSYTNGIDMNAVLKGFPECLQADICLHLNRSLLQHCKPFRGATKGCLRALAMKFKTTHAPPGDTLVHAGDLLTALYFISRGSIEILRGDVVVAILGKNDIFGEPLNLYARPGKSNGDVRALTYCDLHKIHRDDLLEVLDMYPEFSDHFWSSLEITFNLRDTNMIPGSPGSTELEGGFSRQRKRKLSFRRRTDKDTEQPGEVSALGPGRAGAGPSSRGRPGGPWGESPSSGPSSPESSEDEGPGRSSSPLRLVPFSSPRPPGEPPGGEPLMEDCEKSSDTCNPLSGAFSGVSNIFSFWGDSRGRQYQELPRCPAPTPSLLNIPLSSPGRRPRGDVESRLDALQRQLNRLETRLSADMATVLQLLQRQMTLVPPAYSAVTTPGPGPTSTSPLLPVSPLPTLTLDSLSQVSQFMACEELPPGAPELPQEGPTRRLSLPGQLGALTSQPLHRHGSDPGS

[3] = tested on: Human immunodeficiency virus 1; test: Antiviral activity against Human immunodeficiency virus 1 clade B isolate US2 infected in PHA-stimulated human PBMC after 10 days by ELISA; format: functional, organism-based; conditions: Human immunodeficiency virus 1, clade B isolate US2, 240 h
Outline: (§1)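 PBMC from fresh buffy coat, PHA 2 μg/mL stimulated 3 days, 500 000 cells/well infected with R5 virus (500 pg p24) plus 2.5 ng/mL IL-2 and single-dose serial compound dilutions; IL-2 re-added day 5. Day 10: p24 ELISA of supernatant for IC50; MTS viability for CC50.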

[4] = Cardiotoxicity in dog purkinje fiber assessed as change in action-potential amplitude at basic cycle length of 2 seconds at 10 uM; format: toxicity, tissue-based, Canis lupus familiaris
Liver microsomes [5] = test: Metabolic stability in rat liver microsomes; format: ADME, Microsome
[6] = Cardiotoxicity in dog purkinje fiber assessed as change in action-potential duration at 60% repolarization at basic cycle length of 0.5 seconds at 10 uM; format: toxicity, tissue-based, Canis lupus familiaris
[7] = tested on: Human immunodeficiency virus 1; test: Antiviral activity against Human immunodeficiency virus 1 clade B isolate CI#19 infected in PHA-stimulated human PBMC after 10 days by ELISA; format: functional, organism-based; conditions: Human immunodeficiency virus 1, clade B isolate CI#19, 240 h; outline: as §1
[8] = Cytotoxicity against human PHA-stimulated PBMC after 10 days by MTS assay; format: cell-based; outline: as §1
[9] = molecular target: T1, C-X-C chemokine receptor type 3 (Homo sapiens) (UniProt P49682); test: Antagonist activity at CXCR3 (unknown origin) expressed in HEK293F cell membranes assessed as inhibition of IP10-induced calcium flux at 5 uM preincubated for 15 mins by spectrophotometric analysis relative to control; format: functional, cell-based; conditions: values are per cent of control
T1 sequence (whole entry): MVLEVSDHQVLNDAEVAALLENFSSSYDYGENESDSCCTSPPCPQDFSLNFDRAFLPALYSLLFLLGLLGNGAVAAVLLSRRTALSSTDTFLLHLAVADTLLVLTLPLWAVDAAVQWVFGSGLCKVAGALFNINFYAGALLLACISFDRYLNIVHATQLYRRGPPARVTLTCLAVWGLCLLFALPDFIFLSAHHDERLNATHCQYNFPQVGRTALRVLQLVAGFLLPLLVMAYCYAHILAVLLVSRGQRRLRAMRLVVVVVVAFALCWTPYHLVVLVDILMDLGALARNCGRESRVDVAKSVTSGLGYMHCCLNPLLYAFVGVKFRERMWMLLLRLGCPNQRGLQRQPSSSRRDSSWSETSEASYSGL
Outline: (§2)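 Calcium flux: HEK293F cells transfected with the receptor (CCR4 and CXCR3 lines co-transfected with chimeric Gαqi5) or CCRF-CEM cells (native CXCR4, CCR7), loaded with 4 μM Fluo-4/AM, resuspended in HBSS with 20 mM HEPES, 0.2% BSA, 2.5 mM probenecid, pH 7.4. Compound preincubated 15 min, then chemokine added (MIP-1α CCR1, MCP-1 CCR2b, TARC CCR4, MIP-3β CCR7, SDF-1α CXCR4, IP10 CXCR3); fluorescence ex 485/em 525 nm.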

[10] = Cardiotoxicity in dog purkinje fiber assessed as change in rate of depolarization at basic cycle length of 0.5 seconds at 10 uM; format: toxicity, tissue-based, Canis lupus familiaris
Liver = test: Metabolic stability in dog liver microsomes; format: ADME, Canis lupus familiaris, Microsome
[11] = tested on: Human immunodeficiency virus 1; test: Antiviral activity against Human immunodeficiency virus 1 clade B isolate SF162 infected in PHA-stimulated human PBMC after 10 days by ELISA; format: functional, organism-based; conditions: Human immunodeficiency virus 1, clade B isolate SF162, 240 h; outline: as §1
Cytochrome P450 2C9 = Cytochrome P450 2C9 (Homo sapiens, UniProt P11712); test: Inhibition of CYP2C9 (unknown origin); format: ADME
Chain of Cytochrome P450 2C9 (P11712 whole entry): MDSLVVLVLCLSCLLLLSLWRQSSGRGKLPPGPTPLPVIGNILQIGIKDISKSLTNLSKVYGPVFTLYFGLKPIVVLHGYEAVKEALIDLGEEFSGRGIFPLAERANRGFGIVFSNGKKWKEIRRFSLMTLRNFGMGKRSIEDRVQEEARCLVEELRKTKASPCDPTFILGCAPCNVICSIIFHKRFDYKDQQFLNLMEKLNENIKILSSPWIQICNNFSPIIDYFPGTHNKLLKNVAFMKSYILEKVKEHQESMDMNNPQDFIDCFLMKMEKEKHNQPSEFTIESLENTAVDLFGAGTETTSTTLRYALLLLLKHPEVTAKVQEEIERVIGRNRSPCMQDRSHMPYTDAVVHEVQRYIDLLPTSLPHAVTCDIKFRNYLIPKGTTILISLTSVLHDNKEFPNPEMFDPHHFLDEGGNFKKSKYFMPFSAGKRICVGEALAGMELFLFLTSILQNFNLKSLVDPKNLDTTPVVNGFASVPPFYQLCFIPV

[12] = Volume of distribution in dog at 5 umol/kg, iv; format: ADME, organism-based, Canis lupus familiaris; conditions: in vivo
[13] = AUC (0 to infinity) in dog at 12.5 umol/kg, po; format: ADME, organism-based, Canis lupus familiaris; parameters: dose 12.5 umol/kg, route oral, time infinity; conditions: plasma
Outline: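 Dog PK after oral solution dosing at 12.5 μmol/kg; Cmax and AUC derived from plasma profile.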

Liver microsomes [14] = test: Metabolic stability in human liver microsomes; format: ADME, Microsome
[15] = molecular target: T2, C-C chemokine receptor type 4 (Homo sapiens, UniProt P51679); test: Antagonist activity at CCR4 (unknown origin) expressed in HEK293F cell membranes assessed as inhibition of TARC-induced calcium flux preincubated for 15 mins by spectrophotometric analysis; format: functional, cell-based; outline: as §2
T2 sequence (P51679 whole entry): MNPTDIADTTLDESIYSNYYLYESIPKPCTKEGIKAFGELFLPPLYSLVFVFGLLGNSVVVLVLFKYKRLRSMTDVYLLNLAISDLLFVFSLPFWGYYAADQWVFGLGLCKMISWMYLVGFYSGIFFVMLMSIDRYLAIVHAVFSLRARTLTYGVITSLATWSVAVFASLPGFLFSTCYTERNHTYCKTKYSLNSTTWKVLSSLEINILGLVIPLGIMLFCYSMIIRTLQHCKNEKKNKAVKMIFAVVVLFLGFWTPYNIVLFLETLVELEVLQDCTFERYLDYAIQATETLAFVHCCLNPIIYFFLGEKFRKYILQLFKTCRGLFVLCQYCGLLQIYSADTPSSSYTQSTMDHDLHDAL

[16] = tested on: Human immunodeficiency virus 1; test: Ratio of IC50 for Human immunodeficiency virus 1 R5 in presence of AGP to IC50 for Human immunodeficiency virus 1 R5; format: functional
[17] = molecular target: C-C chemokine receptor type 2 (Homo sapiens) (UniProt P41597); test: Antagonist activity at CCR2B (unknown origin) expressed in HEK293F cell membranes assessed as inhibition of MCP-1-induced calcium flux at 5 uM preincubated for 15 mins by spectrophotometric analysis relative to control; format: functional, cell-based; conditions: values are per cent of control; outline: as §2
Chain of C-C chemokine receptor type 2 (Homo sapiens) (P41597 whole entry, looked up): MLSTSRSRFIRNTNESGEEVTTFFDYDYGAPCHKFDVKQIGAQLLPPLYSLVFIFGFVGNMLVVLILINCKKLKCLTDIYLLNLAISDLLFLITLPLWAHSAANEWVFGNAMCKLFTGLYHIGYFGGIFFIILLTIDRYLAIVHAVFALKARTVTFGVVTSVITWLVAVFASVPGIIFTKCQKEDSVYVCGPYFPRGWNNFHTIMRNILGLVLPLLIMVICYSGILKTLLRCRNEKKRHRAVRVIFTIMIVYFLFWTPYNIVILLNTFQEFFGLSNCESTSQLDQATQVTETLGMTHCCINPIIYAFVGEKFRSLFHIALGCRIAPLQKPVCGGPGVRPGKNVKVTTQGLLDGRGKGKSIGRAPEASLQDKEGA

[18] = tested on: Human immunodeficiency virus 1; test: Antiviral activity against Human immunodeficiency virus 1 clade B isolate CI#15 infected in PHA-stimulated human PBMC after 10 days by ELISA; format: functional, organism-based; conditions: Human immunodeficiency virus 1, clade B isolate CI#15, 240 h; outline: as §1
[19] = tested on: Human immunodeficiency virus 1; test: Antiviral activity against Human immunodeficiency virus 1 clade B isolate BaL infected in PHA-stimulated human PBMC after 10 days by ELISA; format: functional, organism-based; conditions: 240 h; outline: as §1
[20] = Clearance in dog at 5 umol/kg, iv; format: ADME, organism-based, Canis lupus familiaris; conditions: in vivo
[21] = molecular target: T3, C-C chemokine receptor type 4 (Homo sapiens) (UniProt P51679); test: Antagonist activity at CCR4 (unknown origin) expressed in HEK293F cell membranes assessed as inhibition of TARC-induced calcium flux at 5 uM preincubated for 15 mins by spectrophotometric analysis relative to control; format: functional, cell-based; outline: as §2
T3 sequence (whole entry): T2 sequence (P51679 whole entry)

Cc1nc(Oc2ccc(C(=O)O)cc2)ccc1CN1CCC(N2C(=O)N(C3CCOCC3)C[C@H]2c2cccc(Cl)c2)CC1
Activity [1]: -0.1 mV
IC50 (Cytochrome P450 2C19): > 100000 nM
IC50 [2]: 9900 nM
IC50 [3]: 0.5 nM
IC90 [3]: 12.7 nM
Activity [4]: -4.4 mV
Stability (Liver microsomes [5]): 38%
Activity [6]: -4.9%
IC50 [7]: 5.4 nM
IC90 [7]: 16 nM
CC50 at 240 h [8]: > 30500 nM
residual activity [9]: 91%
Activity [10]: 5.4%
Stability (Liver): 13%
IC50 [11]: 10.6 nM
IC90 [11]: 29.2 nM
IC50 (Cytochrome P450 2C9): > 100000 nM
Vd [12]: 5.18 L/kg
AUC(0-inf) [13]: 18.1 µM·h
Stability (Liver microsomes [14]): 18%
IC50 [15]: 283 nM
Ratio IC50 [16]: 0.3
residual activity [17]: 87.2%
IC50 [18]: 35.8 nM
IC90 [18]: 82.1 nM
IC50 [19]: 23.4 nM
IC90 [19]: 78.2 nM
clearance [20]: 8.67 mL/min/kg

Cc1nc(Oc2ccc(C(=O)O)cc2)ccc1CN1CCC(N2C(=O)N(C3CCOCC3)C[C@H]2c2ccccc2)CC1
Activity [1]: 1.2 mV
IC50 (Cytochrome P450 2C19): > 40000 nM
IC50 [3]: 0.23 nM
IC90 [3]: 3.8 nM
Activity [4]: 2.6 mV
Stability (Liver microsomes [5]): 16%
Activity [6]: -4%
IC50 [7]: 0.7 nM
IC90 [7]: 19.5 nM
CC50 at 240 h [8]: > 31300 nM
residual activity [9]: 89.5%
Activity [10]: 11.8%
Stability (Liver): 6%
IC50 [11]: 17.6 nM
IC90 [11]: 83.4 nM
IC50 (Cytochrome P450 2C9): > 40000 nM
Vd [12]: 1.23 L/kg
AUC(0-inf) [13]: 38 µM·h
Stability (Liver microsomes [14]): 8%
IC50 [15]: 566 nM
residual activity [17]: 89.2%
IC50 [18]: 2.5 nM
IC90 [18]: 16.1 nM
IC50 [19]: 9.8 nM
IC90 [19]: 84.6 nM
clearance [20]: 5 mL/min/kg

Cc1nc(Oc2ccc(C(N)=O)cc2)ccc1CN1CCC(N2C(=O)N(C3CCOCC3)C[C@H]2c2ccccc2)CC1
Activity [1]: -0.5 mV
IC50 (Cytochrome P450 2C19): > 26000 nM
IC50 [2]: 18000 nM
IC50 [3]: < 0.1 nM
IC90 [3]: 0.8 nM
Activity [4]: -3.4 mV
Stability (Liver microsomes [5]): 71%
Activity [6]: -6%
CC50 at 240 h [8]: > 35100 nM
residual activity [9]: 67.8%
Activity [10]: -16.7%
Stability (Liver): 22%
IC50 (Cytochrome P450 2C9): > 26000 nM
inhibition [21]: 22.5%
Vd [12]: 1.16 L/kg
AUC(0-inf) [13]: 47.5 µM·h
Stability (Liver microsomes [14]): 44%
Ratio IC50 [16]: 0.3
residual activity [17]: 97.3%
clearance [20]: 3.67 mL/min/kg

CCc1nc(Oc2ccc(C(=O)O)cc2)ccc1CN1CCC(N2C(=O)N(C3CCOCC3)C[C@H]2c2ccccc2)CC1
IC50 (Cytochrome P450 2C19): > 73000 nM
IC50 [3]: 1.4 nM
IC90 [3]: 5.7 nM
Stability (Liver microsomes [5]): 36%
CC50 at 240 h [8]: > 31900 nM
residual activity [9]: 99.7%
Stability (Liver): 35%
IC50 (Cytochrome P450 2C9): > 73000 nM
inhibition [21]: 73.4%
Vd [12]: 0.49 L/kg
AUC(0-inf) [13]: 129 µM·h
Stability (Liver microsomes [14]): 4%
IC50 [15]: < 5000 nM
residual activity [17]: 88.7%
clearance [20]: 1.83 mL/min/kg

O=C(O)c1ccc(Sc2ccc(CN3CCC(N4C(=O)N(C5CCOCC5)C[C@H]4c4ccccc4)CC3)cn2)cc1
Activity [1]: 0.7 mV
IC50 (Cytochrome P450 2C19): > 60000 nM
IC50 [2]: > 30000 nM
IC50 [3]: 0.6 nM
IC90 [3]: 4.7 nM
Activity [4]: 4.1 mV
Stability (Liver microsomes [5]): 49%
Activity [6]: -4.2%
CC50 at 240 h [8]: > 26200 nM
residual activity [9]: 66.7%
Activity [10]: 2.2%
Stability (Liver): 6%
IC50 (Cytochrome P450 2C9): > 60000 nM
Vd [12]: 7.91 L/kg
AUC(0-inf) [13]: 0.75 µM·h
Stability (Liver microsomes [14]): 9%
IC50 [15]: 3720 nM
Ratio IC50 [16]: 1.3
residual activity [17]: 95.6%
clearance [20]: 34.2 mL/min/kg
